This passage reports residual activity and Activity results from ChEMBL document CHEMBL1821664, “Sulfonamides as a new scaffold for hypoxia inducible factor pathway inhibitors” (Bioorg Med Chem Lett, 2011).

Assay [1] deals with T1, Hypoxia inducible factors; HIF-1-alpha, HIF-2-alpha (Homo sapiens, UniProt Q16665+Q99814). As to the kind of experiment: Inhibition of hypoxia-induced HIF1 activation in human LN229 cells expressing HRE-AP reporter gene at 2.5 uM preincubated for 1 hr under normoxia condition followed by 24 hrs incubation under hypoxia condition by HRE-luciferase reporter assay relative to control; values are per cent of control.

Assay [2] deals with T1, Hypoxia inducible factors; HIF-1-alpha, HIF-2-alpha. As to the kind of experiment: Inhibition of hypoxia-induced HIF1 activation in human LN229 cells expressing HRE-AP reporter gene at 10 uM preincubated for 1 hr under normoxia condition followed by 24 hrs incubation under hypoxia condition by HRE-luciferase reporter assay relative to control; values are per cent of control.

The target is the same in assay [3]. As to the kind of experiment: Inhibition of hypoxia-induced HIF1 activation in human LN229 cells expressing HRE-AP reporter gene at 5 uM preincubated for 1 hr under normoxia condition followed by 24 hrs incubation under hypoxia condition by HRE-luciferase reporter assay relative to control; values are per cent of control.
For assay [4] the target is unchanged. As to the kind of experiment: Inhibition of hypoxia-induced HIF1 activation in human LN229 cells expressing HRE-AP reporter gene assessed as HRE remaining activity at 10 uM preincubated for 1 hr under normoxia condition followed by 24 hrs incubation under hypoxia condition by alkaline phosphatase reporter assay relative to control. The format is cell-based. A digest of the protocol:
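LN229-HRE-AP cells pre-treated 1 h with compound or vehicle (1% DMSO), then 24 h in 1% O2 hypoxia incubator; cells lysed and alkaline phosphatase activity measured. Hits were compounds reducing hypoxic AP induction >50%; single assay.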

For the compound `COc1ccc(S(=O)(=O)N(Cc2ccccc2)Cc2ccc3c(c2)C=CC(C)(C)O3)c(OC)c1`, the figures for the residual activity in assay [1], in assay [2] and in assay [3] were 60%, 20% and 54%, respectively. For the compound `C=Cc1ccc2c(c1)C=CC(C)(C)O2`, the Activity in assay [4] was determined as 98.2%. On the same count and under the same terms, the figure for `COc1c(CN(Cc2ccccc2)C(=O)c2cccs2)ccc2c1OC(C)(C)C=C2` is 67.5%. The same measure, in the same setting: for `COc1c(CN(c2ccccc2)S(=O)(=O)c2ccc([N+](=O)[O-])cc2)ccc2c1OC(C)(C)C=C2` the value was 72.4%. On to `COc1ccc(S(=O)(=O)N(Cc2ccc3c(c2)C=CC(C)(C)O3)C2CCCCC2)cc1OC`, for which the residual activity in assay [1] amounted to 44%; in assay [2] it was 4%; in assay [3] it was 17%. The corresponding values for `COc1ccc(Cl)cc1S(=O)(=O)N(Cc1ccccc1)Cc1ccc2c(c1)C=CC(C)(C)O2` are 66%, 50% and 78%. Turning to `COc1c(CN(Cc2ccccc2)S(=O)(=O)c2ccc(C)cc2)ccc2c1OC(C)(C)C=C2`, the Activity in assay [4] stood at 40.4%. With `CC1(C)C=Cc2cc(CN(Cc3ccccc3)S(=O)(=O)c3ccc([N+](=O)[O-])cc3)ccc2O1`, the values for the residual activity in assay [1], in assay [2] and in assay [3] were 47%, 27% and 35%, respectively. In the case of `CC1(C)C=Cc2cc(/C=N/O)ccc2O1`, the Activity in assay [4] came out at 91.4%. As for `COc1c(/C=N/O)ccc2c1OC(C)(C)C=C2`, the Activity in assay [4] stood at 89.4%.

For the compound `CC(C)N(Cc1ccc2c(c1)C=CC(C)(C)O2)C(=O)c1cccs1`, the Activity in assay [4] stood at 46.2%. `CC(c1ccc2c(c1)C=CC(C)(C)O2)n1cnc2ncccc21` (centres undefined): the Activity in assay [4] came to 76.9%.

As to `COc1c(CN(C(=O)c2ccc(Br)cc2)c2ccccc2)ccc2c1OC(C)(C)C=C2`, the Activity in assay [4] was determined as 63.2%. On the same count and under the same terms, the figure for `COc1c(CN(Cc2ccccc2)S(=O)(=O)c2cc(Cl)ccc2Cl)ccc2c1OC(C)(C)C=C2` is 35%; for `COc1ccc(S(=O)(=O)N(Cc2ccc3c(c2OC)OC(C)(C)C=C3)c2ccccc2)cc1OC` it is 48.6%.

As to `COc1ccc(Cl)cc1S(=O)(=O)N(Cc1ccc2c(c1)C=CC(C)(C)O2)c1ccccc1`, the residual activity in assay [1] is 61%; in assay [2], 28%; in assay [3], 56%. As to `CC1(C)C=Cc2cc(CN(C(=O)c3ccc(Br)cc3)c3ccccc3)ccc2O1`, in assay [4], the Activity is 57.6%. `CC(C)N(Cc1ccc2c(c1)C=CC(C)(C)O2)S(=O)(=O)c1ccc([N+](=O)[O-])cc1`: the Activity in assay [4] was 43.2%. Regarding `CC1(C)C=Cc2cc(C(O)c3cn(Cc4ccccc4)nn3)ccc2O1` (centres undefined), the Activity in assay [4] amounted to 88.8%. Take `COc1ccc(Cl)cc1S(=O)(=O)N(Cc1ccc2c(c1)C=CC(C)(C)O2)CC(C)C`: the residual activity is 81% in assay [1], 73% in assay [2] and 90% in assay [3].

As to `CC(C)N(Cc1ccc2c(c1)C=CC(C)(C)O2)S(=O)(=O)c1cc(Cl)ccc1Cl`, the Activity in assay [4] is 41.9%. For `COc1c(C(C)n2cnc3ncccc32)ccc2c1C=CC(C)(C)O2` (centres undefined), the Activity in assay [4] was 95.7%.

Regarding `COc1c(C(C)n2ccnc2)ccc2c1C=CC(C)(C)O2` (centres undefined), the Activity in assay [4] is 104%. Turning to `COc1c(CN(Cc2ccccc2)S(=O)(=O)c2ccc([N+](=O)[O-])cc2)ccc2c1OC(C)(C)C=C2`, the Activity in assay [4] amounted to 62.2%. On the same count and under the same terms, the figure for `COc1c(CN(c2ccccc2)S(=O)(=O)c2cc(Cl)ccc2Cl)ccc2c1OC(C)(C)C=C2` is 51.5%.

Take `CC(O)c1ccc2c(c1)C=CC(C)(C)O2` (centres undefined): the Activity in assay [4] was 94.9%.

On to `COc1c(CN(C(=O)c2cccs2)c2ccccc2)ccc2c1OC(C)(C)C=C2`, for which the Activity in assay [4] turned out to be 61.8%. On the same count and under the same terms, the figure for `COc1c(CN(c2ccccc2)S(=O)(=O)c2ccc(C)cc2)ccc2c1OC(C)(C)C=C2` is 58.4%. On the same count and under the same terms, the figure for `COc1ccc(S(=O)(=O)N(Cc2ccccc2)Cc2ccc3c(c2OC)OC(C)(C)C=C3)cc1OC` is 68.5%. Turning to `COc1c(C(C(C)C)n2cnc3ncccc32)ccc2c1C=CC(C)(C)O2` (centres undefined), the Activity in assay [4] was determined as 88.8%.

Take `CC1(C)C=Cc2cc(CN(C3CCCCC3)S(=O)(=O)c3ccc(Oc4c(Cl)cccc4[N+](=O)[O-])cc3)ccc2O1`: the residual activity in assay [1] was 73%; in assay [2], 49%; in assay [3] it was 49%. Regarding `CC1(C)C=Cc2cc(C(O)c3cn(CCOc4ccc5ccc(=O)oc5c4)nn3)ccc2O1` (centres undefined), the Activity in assay [4] was 117%.

Consider `CC1(C)C=Cc2cc(CN(C3CCCCC3)S(=O)(=O)c3cc(Cl)ccc3Cl)ccc2O1`, for which the results for the residual activity in assay [1], in assay [2] and in assay [3] were 54%, 24% and 60%, respectively.

As for `CC1(C)C=Cc2cc(C(c3ccccc3)n3ccnc3)ccc2O1` (centres undefined), the Activity in assay [4] worked out at 88.9%.

Regarding `COc1c(C(C(C)C)n2ccnc2)ccc2c1C=CC(C)(C)O2` (centres undefined), the Activity in assay [4] was 135%. On to `CC(C)CN(Cc1ccc2c(c1)C=CC(C)(C)O2)S(=O)(=O)c1ccc(Br)cc1OC(F)(F)F`, for which the values for the residual activity in assay [1], in assay [2] and in assay [3] were 49%, 24% and 57%, respectively. In the same order, the values of `CC1(C)C=Cc2cc(CN(C3CCCCC3)S(=O)(=O)c3ccc(Br)cc3OC(F)(F)F)ccc2O1` are 79%, 61% and 75%. As for `CC1(C)C=Cc2cc(C(c3ccccc3)n3cnc4cc(Cl)ccc43)ccc2O1` (centres undefined), in assay [4], the Activity was determined as 87.9%. Same read-out and setting: the figure for `COc1ccc(S(=O)(=O)N(Cc2ccc3c(c2)C=CC(C)(C)O3)C(C)C)cc1OC` is 64.7%; for `CC1(C)C=Cc2cc(C(c3ccccc3)n3cnc4ncccc43)ccc2O1` (centres undefined) it is 83.5%; for `CC1(C)C=Cc2cc(C(O)c3cn(C(C)(C)C)nn3)ccc2O1` (centres undefined) it is 90.7%. The same measure, in the same setting: for `COc1c(CN(Cc2ccccc2)C(C)=O)ccc2c1OC(C)(C)C=C2` the value was 93.1%.

In the case of `CC1(C)C=Cc2cc(CN(c3ccccc3)S(=O)(=O)c3cccc4ccccc34)ccc2O1`, the residual activity stood at 55% in assay [1], 29% in assay [2] and 75% in assay [3]. Consider `CC(=O)N(Cc1ccc2c(c1)C=CC(C)(C)O2)C(C)C`, for which the Activity in assay [4] was determined as 105%. Consider `COc1c(C(C)n2cnc3cc(Cl)ccc32)ccc2c1C=CC(C)(C)O2` (centres undefined), for which, in assay [4], the Activity was found to be 55.7%. With `CC1(C)C=Cc2cc(CN(Cc3ccccc3)S(=O)(=O)c3ccc(Oc4c(Cl)cccc4[N+](=O)[O-])cc3)ccc2O1`, the residual activity was determined as 54% in assay [1], 27% in assay [2] and 51% in assay [3]. As for `CC1(C)C=Cc2cc(CN(c3ccccc3)S(=O)(=O)c3ccc(Oc4c(Cl)cccc4[N+](=O)[O-])cc3)ccc2O1`, the residual activity is 40% in assay [1], 27% in assay [2] and 21% in assay [3].

As for `Cc1ccc(S(=O)(=O)N(Cc2ccc3c(c2)C=CC(C)(C)O3)C(C)C)cc1`, the Activity in assay [4] is 55%.

Turning to `CC1(C)C=Cc2cc(CN(c3ccccc3)S(=O)(=O)c3ccc(Br)cc3OC(F)(F)F)ccc2O1`, the figures for the residual activity in assay [1], in assay [2] and in assay [3] were 53%, 35% and 56%, respectively. For `CC1(C)C=Cc2cc(C(O)c3cn(C45CC6CC(CC(C6)C4)C5)nn3)ccc2O1` (centres undefined), the Activity in assay [4] was found to be 101%. As to `COc1ccc(S(=O)(=O)N(Cc2ccccc2)Cc2ccc3c(c2)C=CC(C)(C)O3)cc1OC`, the residual activity stood at 54% in assay [1], 15% in assay [2] and 26% in assay [3]. Regarding `CCOC(OCC)c1ccc2c(c1OC)OC(C)(C)C=C2`, in assay [4], the Activity amounted to 105%. Regarding `CCN(CC)C(=O)OCn1cc(C(O)c2ccc3c(c2)C=CC(C)(C)O3)nn1` (centres undefined), the Activity in assay [4] is 97.7%. Consider `CC(C)CN(Cc1ccc2c(c1)C=CC(C)(C)O2)S(=O)(=O)c1ccc(Oc2c(Cl)cccc2[N+](=O)[O-])cc1`, for which the values for the residual activity in assay [1], in assay [2] and in assay [3] were 34%, 24% and 23%, respectively.

On to `CC1(C)C=Cc2cc(CN(C(=O)c3cccs3)c3ccccc3)ccc2O1`, for which the Activity in assay [4] stood at 79.1%. For `CC1(C)C=Cc2cc(CN(C3CCCCC3)S(=O)(=O)c3ccc([N+](=O)[O-])cc3)ccc2O1`, the residual activity in assay [1] worked out at 68%; in assay [2], 33%; in assay [3], 53%. In the case of `CC1(C)C=Cc2cc(C(O)n3cc(-c4ccccc4)nn3)ccc2O1` (centres undefined), the Activity in assay [4] was 106%.

In the case of `COc1ccc(S(=O)(=O)N(Cc2ccc3c(c2)C=CC(C)(C)O3)c2ccccc2)c(OC)c1`, the residual activity came out at 76% in assay [1], 31% in assay [2] and 61% in assay [3]. As to `CC(c1ccc2c(c1)C=CC(C)(C)O2)n1ccnc1` (centres undefined), the Activity in assay [4] came to 86.6%.

As to `CC(C)N(Cc1ccc2c(c1)C=CC(C)(C)O2)C(=O)c1ccc(Br)cc1`, the Activity in assay [4] turned out to be 63.9%. Still for that read-out and setting: for `CC1(C)C=Cc2cc(C(O)c3cn(CCNc4ccc([N+](=O)[O-])c5nonc45)nn3)ccc2O1` (centres undefined) the value was 116%. For `COc1c(CN(C(C)=O)c2ccccc2)ccc2c1OC(C)(C)C=C2`, in assay [4], the Activity was 108%. In the case of `CC(=O)N(Cc1ccc2c(c1)C=CC(C)(C)O2)c1ccccc1`, the Activity in assay [4] was 91.5%.
